Experiments:
Assay type in all cases: ADME, organism-based
[1] = species: Rattus norvegicus; experiment: The distribution of the 131 I-labeled compound at 30 min was evaluated in rat brain as Percent of injected dose per gram in the organ; conditions: in vivo, 0.5 h
Outline: (§1)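 Male Sprague-Dawley rats (200–300 g, free access to food and water), lightly ether-anesthetized and restrained, received a 0.2 mL saline tail-vein bolus of 10–20 μCi 131I-labeled compound. They were decapitated at the stated time, and organs were excised, weighed and gamma-counted. Percent injected dose was determined against a calibrated external standard made by serial dilution of the injectate. n = 1–4 rats.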

[2] = species: Rattus norvegicus; experiment: The distribution of the 131 I-labeled compound at 30 min was evaluated in rat heart as Percent of injected dose in the total organ; conditions: in vivo, 0.5 h; outline: as §1
[3] = species: Rattus norvegicus; experiment: The distribution of the 131 I-labeled compound at 30 min was evaluated in rat heart as Percent of injected dose per gram in the organ; conditions: in vivo, 0.5 h; outline: as §1
[4] = species: Rattus norvegicus; experiment: The distribution of the 131 I-labeled compound at 30 min was evaluated in rat kidney as Percent of injected dose in the total organ; conditions: in vivo, 0.5 h; outline: as §1
[5] = species: Rattus norvegicus; experiment: The distribution of the 131 I-labeled compound at 30 min was evaluated in rat kidney as Percent of injected dose per gram in the organ; conditions: in vivo, 0.5 h; outline: as §1
[6] = species: Rattus norvegicus; experiment: The distribution of the 131 I-labeled compound at 30 min was evaluated in rat liver as Percent of injected dose in the total organ; conditions: in vivo, 0.5 h; outline: as §1
[7] = species: Rattus norvegicus; experiment: The distribution of the 131 I-labeled compound at 30 min was evaluated in rat liver as Percent of injected dose per gram in the organ; conditions: in vivo, 0.5 h; outline: as §1
[8] = species: Rattus norvegicus; experiment: The distribution of the 131 I-labeled compound at 30 min was evaluated in rat lung as Percent of injected dose per gram in the organ; conditions: in vivo, 0.5 h; outline: as §1
[9] = species: Rattus norvegicus; experiment: The distribution of the 131 I-labeled compound at 5 min was evaluated in rat brain as Percent of injected dose in the total organ; conditions: in vivo; outline: as §1
[10] = species: Rattus norvegicus; experiment: The distribution of the 131 I-labeled compound at 5 min was evaluated in rat brain as Percent of injected dose per gram in the organ; conditions: in vivo; outline: as §1
[11] = species: Rattus norvegicus; experiment: The distribution of the 131 I-labeled compound at 5 min was evaluated in rat heart as Percent of injected dose in the total organ; conditions: in vivo; outline: as §1
[12] = species: Rattus norvegicus; experiment: The distribution of the 131 I-labeled compound at 5 min was evaluated in rat heart as Percent of injected dose per gram in the organ; conditions: in vivo; outline: as §1
[13] = species: Rattus norvegicus; experiment: The distribution of the 131 I-labeled compound at 5 min was evaluated in rat kidney as Percent of injected dose in the total organ; conditions: in vivo; outline: as §1
[14] = species: Rattus norvegicus; experiment: The distribution of the 131 I-labeled compound at 5 min was evaluated in rat kidney as Percent of injected dose per gram in the organ; conditions: in vivo; outline: as §1
[15] = species: Rattus norvegicus; experiment: The distribution of the 131 I-labeled compound at 5 min was evaluated in rat liver as Percent of injected dose in the total organ; conditions: in vivo; outline: as §1
[16] = species: Rattus norvegicus; experiment: The distribution of the 131 I-labeled compound at 5 min was evaluated in rat liver as Percent of injected dose per gram in the organ; conditions: in vivo; outline: as §1
[17] = species: Rattus norvegicus; experiment: The distribution of the 131 I-labeled compound at 5 min was evaluated in rat lung as Percent of injected dose per gram in the organ; conditions: in vivo; outline: as §1
[18] = species: Rattus norvegicus; experiment: The distribution of the 131 I-labeled compound at 30 min was evaluated in rat blood as Percent of injected dose per gram in the organ; conditions: in vivo, 0.5 h; outline: as §1
[19] = species: Rattus norvegicus; experiment: Ratio of distribution of the [131I]-labeled compound at 30 min in rat brain over uptake in blood; conditions: 0.5 h
Outline: (§2)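 Male Sprague-Dawley rats (200–300 g, fed ad libitum), ether-anesthetized, got a tail-vein bolus of 0.2 mL saline containing 10–20 μCi 131I compound and were decapitated at the stated time. Organs were weighed and gamma-counted against a serially diluted external standard. Organ/blood ratio was calculated from % dose per gram of organ. Animal numbers per time point were 1–4.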

[20] = species: Rattus norvegicus; experiment: Ratio of distribution of the [131I]-labeled compound at 30 min in rat heart over uptake in blood; conditions: other tissue, 0.5 h; outline: as §2
[21] = species: Rattus norvegicus; experiment: Ratio of distribution of the [131I]-labeled compound at 30 min in rat kidney over uptake in blood; conditions: other tissue, 0.5 h; outline: as §2
[22] = species: Rattus norvegicus; experiment: Ratio of distribution of the [131I]-labeled compound at 30 min in rat liver over uptake in blood; conditions: other tissue, 0.5 h; outline: as §2
[23] = species: Rattus norvegicus; experiment: Ratio of distribution of the [131I]-labeled compound at 30 min in rat lung over uptake in blood; conditions: other tissue, 0.5 h; outline: as §2
[24] = species: Rattus norvegicus; experiment: Ratio of distribution of the [131I]-labeled compound at 5 min in rat brain over uptake in blood; outline: as §2
[25] = species: Rattus norvegicus; experiment: Ratio of distribution of the [131I]-labeled compound at 5 min in rat heart over uptake in blood; conditions: other tissue; outline: as §2
[26] = species: Rattus norvegicus; experiment: Ratio of distribution of the [131I]-labeled compound at 5 min in rat kidney over uptake in blood; conditions: other tissue; outline: as §2
[27] = species: Rattus norvegicus; experiment: Ratio of distribution of the [131I]-labeled compound at 5 min in rat liver over uptake in blood; conditions: other tissue; outline: as §2
[28] = species: Rattus norvegicus; experiment: Ratio of distribution of the [131I]-labeled compound at 5 min in rat lung over uptake in blood; conditions: other tissue; outline: as §2
[29] = species: Rattus norvegicus; experiment: The distribution of the 131 I-labeled compound at 5 min was evaluated in rat blood as Percent of injected dose per gram in the organ; conditions: in vivo; outline: as §1
[30] = species: Rattus norvegicus; experiment: The distribution of the 131 I-labeled compound at 30 min was evaluated in rat brain as Percent of injected dose in the total organ; conditions: in vivo, 0.5 h; outline: as §1

COc1cc(CC(C)NN)c(OC)cc1I (stereo not given)
Dose [1]: 0.08% | Dose [2]: 0.15% | Dose [3]: 1.2% | Dose [4]: 1.5% | Dose [5]: 0.77% | Dose [6]: 5% | Dose [7]: 0.29% | Dose [8]: 0.26% | Dose [9]: 0.72% | Dose [10]: 0.37% | Dose [11]: 0.4% | Dose [12]: 0.46% | Dose [13]: 2.2% | Dose [14]: 1.2% | Dose [15]: 12% | Dose [16]: 1.3% | Dose [17]: 0.87% | Dose [18]: 0.17% | Ratio [19]: 0.5 | Ratio [20]: 7.1 | Ratio [21]: 4.5 | Ratio [22]: 1.7 | Ratio [23]: 1.5 | Ratio [24]: 1 | Ratio [25]: 1.9 | Ratio [26]: 3.3 | Ratio [27]: 3.6 | Ratio [28]: 2.4 | Dose [29]: 0.36% | Dose [30]: 0.14%

COc1cc(CC(C)N)c(OC)cc1I (stereo not given)
Dose [1]: 0.4% | Dose [2]: 0.32% | Dose [3]: 0.29% | Dose [4]: 2.8% | Dose [5]: 1.1% | Dose [6]: 10% | Dose [7]: 0.8% | Dose [8]: 2.8% | Dose [9]: 0.64% | Dose [10]: 0.34% | Dose [11]: 0.92% | Dose [12]: 0.86% | Dose [13]: 3.2% | Dose [14]: 1.2% | Dose [15]: 5.6% | Dose [16]: 0.83% | Dose [17]: 3.3% | Dose [18]: 0.06% | Ratio [19]: 6.7 | Ratio [20]: 14 | Ratio [21]: 18 | Ratio [22]: 13 | Ratio [23]: 46 | Ratio [24]: 4.7 | Ratio [25]: 12 | Ratio [26]: 17 | Ratio [27]: 12 | Ratio [28]: 47 | Dose [29]: 0.07% | Dose [30]: 0.76%

COc1cc(CC(C)NCCCN(C)C)c(OC)cc1I (stereo not given)
Dose [1]: 0.02% | Dose [2]: 1.6% | Dose [3]: 1.5% | Dose [4]: 5.7% | Dose [5]: 2% | Dose [6]: 7.7% | Dose [7]: 0.55% | Dose [8]: 5.4% | Dose [9]: 0.05% | Dose [10]: 0.03% | Dose [11]: 1.9% | Dose [12]: 1.8% | Dose [13]: 57% | Dose [14]: 2% | Dose [15]: 11% | Dose [16]: 0.66% | Dose [17]: 3.8% | Dose [18]: 0.07% | Ratio [19]: 0.3 | Ratio [20]: 21 | Ratio [21]: 29 | Ratio [22]: 7.8 | Ratio [23]: 77 | Ratio [24]: 0.3 | Ratio [25]: 17 | Ratio [26]: 16 | Ratio [27]: 6 | Ratio [28]: 34 | Dose [29]: 0.11% | Dose [30]: 0.04%

COc1cc(CC(C)NCC#N)c(OC)cc1I (stereo not given)
Dose [1]: 0.31% | Dose [2]: 0.3% | Dose [3]: 0.39% | Dose [4]: 2.2% | Dose [5]: 1.2% | Dose [6]: 9.5% | Dose [7]: 1.2% | Dose [8]: 1.9% | Dose [9]: 0.61% | Dose [10]: 0.3% | Dose [11]: 0.69% | Dose [12]: 0.52% | Dose [13]: 4.8% | Dose [14]: 1.5% | Dose [15]: 8.4% | Dose [16]: 0.53% | Dose [17]: 2.6% | Dose [18]: 0.13% | Ratio [19]: 2.4 | Ratio [20]: 3 | Ratio [21]: 9.2 | Ratio [22]: 9.2 | Ratio [23]: 15 | Ratio [24]: 3 | Ratio [25]: 4.7 | Ratio [26]: 15 | Ratio [27]: 4.8 | Ratio [28]: 24 | Dose [29]: 0.11% | Dose [30]: 0.61%

COc1cc(CC(C)N(C)C(C)C)c(OC)cc1I (stereo not given)
Dose [1]: 0.05% | Dose [2]: 0.24% | Dose [3]: 0.19% | Dose [4]: 1.1% | Dose [5]: 0.38% | Dose [6]: 4.6% | Dose [7]: 0.32% | Dose [8]: 0.38% | Dose [9]: 0.23% | Dose [10]: 0.12% | Dose [11]: 0.39% | Dose [12]: 0.34% | Dose [13]: 1.5% | Dose [14]: 0.53% | Dose [15]: 10% | Dose [16]: 0.76% | Dose [17]: 0.53% | Dose [18]: 0.53% | Ratio [19]: 0.09 | Ratio [20]: 0.36 | Ratio [21]: 0.72 | Ratio [22]: 0.6 | Ratio [23]: 0.72 | Ratio [24]: 0.24 | Ratio [25]: 0.68 | Ratio [26]: 1.1 | Ratio [27]: 1.6 | Ratio [28]: 1.1 | Dose [29]: 0.5% | Dose [30]: 0.1%
